According to publication PMC3172161 (ACS chemical neuroscience, 2011):
Where two headings read alike, the source gives them in different places.

Tests used:
rat mGlu5 [1] = molecular target: T1, rat mGlu5 (Rattus norvegicus, UniProt P31424); experiment: Calcium mobilization assay; format: cell-based; conditions: for % Glu Max: amplitude of response in the presence of 30 μM test compound as a percentage of maximal response (100 μM glutamate)
Procedure, shortened: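 HEK293A cells stably expressing rat mGlu5 were plated at 20K/well and grown overnight at 37 °C in 6% CO2. They were loaded with 2 μM Fluo-4 AM at 37 °C in HBSS with 20 mM HEPES and 2.5 mM probenecid. Compound (10-point 1:3 series, 30 μM–1 nM final) was added 140 s before EC20 glutamate, then EC80 glutamate 74 s later. Ca2+ fluorescence read at 1 Hz; IC50 from four-parameter logistic fit.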

rat mGlu5 [2] = molecular target: T1, rat mGlu5; experiment: Radioligand binding assay, [3H]methoxyPEPy competition
Procedure, shortened: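 Competition binding used membranes from rat mGlu5 HEK293A cells (40 μg/well) in 50 mM Tris/0.9% NaCl, pH 7.4, with [3H]methoxyPEPy (2 nM final) and test compound. Incubation was 1 h at room temperature with shaking, then GF/B filtration, 3–4 buffer washes and scintillation counting. Non-specific binding defined with 5 μM MPEP; curves fitted by four-parameter logistic equation.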

[3] = molecular target: mGlu5 in rat cortical astrocytes (Rattus norvegicus, UniProt P31424); experiment: Rat cortical astrocytes assay; format: cell-based; conditions: fixed concentration 10 μM, increasing concentrations of glutamate
mGlu1 = mGlu1 (Homo sapiens, UniProt Q13255); experiment: Cell based functional selectivity assay
mGlu2 = mGlu2 (Homo sapiens, UniProt Q14416); experiment: Cell based functional selectivity assay
mGlu3 = mGlu3 (Homo sapiens, UniProt Q14832); experiment: Cell based functional selectivity assay
mGlu4 = mGlu4 (Homo sapiens, UniProt Q14833); experiment: Cell based functional selectivity assay
mGlu7 = mGlu7 (Homo sapiens, UniProt Q14831); experiment: Cell based functional selectivity assay
mGlu8 = mGlu8 (Homo sapiens, UniProt O00222); experiment: Cell based functional selectivity assay
[4] = Stability in liver microsomes; format: in vitro ADME; conditions: mouse liver microsomes; 1 μM, 15 min, 37 °C, NADPH
Procedure, shortened: (§1)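 Test compound at 1 μM was incubated 15 min at 37 °C with shaking, with human or mouse liver microsomes, phosphate buffer and NADPH. Samples were analysed by UPLC-ESI-MS/MS on a C18 column with a formic acid/acetonitrile gradient. % parent remaining was calculated against similarly prepared un-incubated controls.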

[5] = Stability in liver microsomes; format: in vitro ADME; conditions: human liver microsomes; 1 μM, 15 min, 37 °C, NADPH
Procedure, shortened: as §1

[6] = Brain homogenate binding assay; format: in vitro ADME; conditions: mouse
Procedure, shortened: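 Fresh mouse brains (6–8) were homogenized 1:3 (w/w) in PBS on ice, spiked at 1000 ng/g and run in triplicate. Rapid equilibrium dialysis was against PBS for 4 h at 37 °C, 130 rpm. Matrix-balanced aliquots were extracted with acetonitrile/internal standard and analysed by LC/MS/MS. fu = buffer/homogenate peak-area ratio, corrected for homogenate dilution.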

[7] = Plasma protein binding assay; format: in vitro ADME; conditions: mouse
[8] = Plasma protein binding assay; format: in vitro ADME; conditions: human
[9] = Mouse pharmacokinetic study, intraperitoneal dosing; format: in vivo
Procedure, shortened: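 Male CD-1 mice (~30 g) received 10 mg/kg ip as a 0.5 mg/ml microsuspension in 10% Tween 80/water (20 ml/kg). Plasma (cardiac puncture, EDTA) and PBS-washed brains were collected at 15, 30, 60, 180 and 360 min, n=3 per time. Brains homogenized 1:5 (w/w) in PBS; samples precipitated with acetonitrile plus internal standard and run on HPLC/MS/MS. Dilution-corrected; noncompartmental analysis.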

male CD-1 mice = experiment: Marble burying model of anxiety; format: in vivo, mouse; conditions: 15 minute pretreatment
Procedure, shortened: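 Male CD-1 mice (30–35 g) were habituated 30 min to the test room. After 15 min pretreatment each was placed alone in a cage with 12 evenly spaced marbles on 2.5 cm bedding. Burying recorded over 30 min; counterbalanced design; Dunnett's test versus vehicle.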

C57Bl/6J mice [10] = experiment: Operant sensation seeking; format: in vivo, mouse; conditions: 10 min prior to sessions
Procedure, shortened: (§2)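 Male C57Bl/6J mice (3–5 weeks) responded for varied visual and auditory stimuli: 10–14 daily 1 h FR-1 sessions, then 2 h progressive-ratio sessions. Test compound (0, 3, 10, 30 mg/kg in 10% Tween-80) or reference NAM (0, 1.5, 5, 15 mg/kg in saline; 12 FR sessions) given ip, 20 ml/kg, 10 min pre-session. Latin square, doses 48 h apart. Reinforcers earned analysed by repeated-measures ANOVA/Dunnett.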

C57Bl/6J mice [11] = experiment: Food reinforcer self-administration, progressive ratio responding; format: in vivo, mouse; conditions: 3, 10, 30 mg/kg i.p., 10 min prior to sessions
Procedure, shortened: as §2, with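 “~40 μl of 10% vanilla Ensure:” for “varied visual and auditory stimuli:”, “saline)” for “saline; 12 FR sessions)”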

[12] = male, CD-1, mouse, brain, ip, 10 mg/kg
[13] = mouse, 10 mg/kg intraperitoneal

T1 sequence (P31424 21-1203): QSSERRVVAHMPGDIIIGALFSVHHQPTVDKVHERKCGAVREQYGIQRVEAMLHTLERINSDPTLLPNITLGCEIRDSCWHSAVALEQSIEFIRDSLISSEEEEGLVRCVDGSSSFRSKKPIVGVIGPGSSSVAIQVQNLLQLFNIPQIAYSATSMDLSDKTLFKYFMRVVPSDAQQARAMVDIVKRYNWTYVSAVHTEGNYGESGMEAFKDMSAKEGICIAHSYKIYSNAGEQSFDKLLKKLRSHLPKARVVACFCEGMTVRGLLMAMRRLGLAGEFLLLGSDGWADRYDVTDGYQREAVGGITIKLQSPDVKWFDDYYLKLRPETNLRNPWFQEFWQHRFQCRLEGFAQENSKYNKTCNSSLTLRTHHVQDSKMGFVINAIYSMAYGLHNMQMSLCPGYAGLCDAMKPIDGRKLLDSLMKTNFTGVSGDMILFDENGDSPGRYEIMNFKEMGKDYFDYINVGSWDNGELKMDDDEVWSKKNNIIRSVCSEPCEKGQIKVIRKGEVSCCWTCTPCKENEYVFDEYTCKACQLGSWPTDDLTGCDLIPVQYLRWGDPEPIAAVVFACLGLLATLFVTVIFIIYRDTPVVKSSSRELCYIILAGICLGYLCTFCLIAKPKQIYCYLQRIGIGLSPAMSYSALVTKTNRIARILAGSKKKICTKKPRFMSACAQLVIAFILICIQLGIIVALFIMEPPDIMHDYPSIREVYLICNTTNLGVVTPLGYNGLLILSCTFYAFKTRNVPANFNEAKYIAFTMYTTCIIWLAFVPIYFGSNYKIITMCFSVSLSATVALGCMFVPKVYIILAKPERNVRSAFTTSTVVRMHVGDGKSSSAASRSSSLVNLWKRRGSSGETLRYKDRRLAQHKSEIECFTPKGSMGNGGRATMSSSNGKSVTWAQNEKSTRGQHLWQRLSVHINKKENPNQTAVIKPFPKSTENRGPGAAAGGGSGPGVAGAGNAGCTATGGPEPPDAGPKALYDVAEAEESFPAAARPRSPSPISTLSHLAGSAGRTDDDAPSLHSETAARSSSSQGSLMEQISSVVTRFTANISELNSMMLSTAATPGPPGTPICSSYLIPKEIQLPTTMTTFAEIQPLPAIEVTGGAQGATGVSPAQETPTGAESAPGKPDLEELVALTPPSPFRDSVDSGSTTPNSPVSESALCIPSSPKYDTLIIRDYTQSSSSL
Chain of mGlu2 (Q14416 19-872): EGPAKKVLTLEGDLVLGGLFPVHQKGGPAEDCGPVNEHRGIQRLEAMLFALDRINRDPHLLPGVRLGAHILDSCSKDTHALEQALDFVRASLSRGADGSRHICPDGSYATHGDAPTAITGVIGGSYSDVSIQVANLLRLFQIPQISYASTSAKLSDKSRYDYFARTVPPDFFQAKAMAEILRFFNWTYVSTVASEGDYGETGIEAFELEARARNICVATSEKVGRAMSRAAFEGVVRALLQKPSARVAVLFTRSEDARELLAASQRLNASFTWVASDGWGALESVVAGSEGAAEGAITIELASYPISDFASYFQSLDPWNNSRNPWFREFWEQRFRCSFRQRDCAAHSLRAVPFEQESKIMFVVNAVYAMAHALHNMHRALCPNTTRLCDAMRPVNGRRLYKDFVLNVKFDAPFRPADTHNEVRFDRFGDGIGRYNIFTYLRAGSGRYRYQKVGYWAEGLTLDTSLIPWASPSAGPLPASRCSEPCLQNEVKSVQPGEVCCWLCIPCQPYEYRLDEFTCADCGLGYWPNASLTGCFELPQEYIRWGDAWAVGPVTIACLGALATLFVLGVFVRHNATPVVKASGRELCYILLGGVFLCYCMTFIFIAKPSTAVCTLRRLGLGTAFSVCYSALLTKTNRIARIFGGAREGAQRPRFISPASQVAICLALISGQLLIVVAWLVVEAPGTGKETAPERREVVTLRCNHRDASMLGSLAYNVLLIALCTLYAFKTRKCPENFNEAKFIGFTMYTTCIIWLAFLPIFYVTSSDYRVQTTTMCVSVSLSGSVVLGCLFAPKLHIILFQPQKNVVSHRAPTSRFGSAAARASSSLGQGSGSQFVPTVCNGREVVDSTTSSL
Chain of mGlu7 (Q14831 35-915): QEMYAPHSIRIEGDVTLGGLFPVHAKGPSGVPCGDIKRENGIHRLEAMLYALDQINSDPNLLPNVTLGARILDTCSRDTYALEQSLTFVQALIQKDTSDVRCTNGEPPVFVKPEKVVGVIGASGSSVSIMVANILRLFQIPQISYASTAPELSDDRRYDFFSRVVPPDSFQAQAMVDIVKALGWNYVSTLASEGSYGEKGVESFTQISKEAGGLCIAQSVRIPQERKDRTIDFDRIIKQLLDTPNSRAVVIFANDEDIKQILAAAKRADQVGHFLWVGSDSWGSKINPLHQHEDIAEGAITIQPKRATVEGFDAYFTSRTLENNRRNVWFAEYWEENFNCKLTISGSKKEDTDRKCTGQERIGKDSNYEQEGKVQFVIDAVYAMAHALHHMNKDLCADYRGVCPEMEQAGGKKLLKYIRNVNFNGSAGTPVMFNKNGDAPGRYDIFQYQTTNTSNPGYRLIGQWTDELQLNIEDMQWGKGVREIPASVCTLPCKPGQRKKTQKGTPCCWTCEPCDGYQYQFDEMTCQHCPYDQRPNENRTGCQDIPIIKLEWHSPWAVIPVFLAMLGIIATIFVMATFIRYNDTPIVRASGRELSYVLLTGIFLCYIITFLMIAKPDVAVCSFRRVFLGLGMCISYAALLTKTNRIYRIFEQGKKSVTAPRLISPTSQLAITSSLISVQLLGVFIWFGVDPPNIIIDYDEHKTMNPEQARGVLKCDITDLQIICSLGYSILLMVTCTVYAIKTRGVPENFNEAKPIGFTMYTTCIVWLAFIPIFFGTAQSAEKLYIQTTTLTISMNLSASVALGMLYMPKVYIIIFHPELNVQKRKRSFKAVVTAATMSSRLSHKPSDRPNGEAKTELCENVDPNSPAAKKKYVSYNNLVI
Chain of mGlu3 (Q14832 23-879): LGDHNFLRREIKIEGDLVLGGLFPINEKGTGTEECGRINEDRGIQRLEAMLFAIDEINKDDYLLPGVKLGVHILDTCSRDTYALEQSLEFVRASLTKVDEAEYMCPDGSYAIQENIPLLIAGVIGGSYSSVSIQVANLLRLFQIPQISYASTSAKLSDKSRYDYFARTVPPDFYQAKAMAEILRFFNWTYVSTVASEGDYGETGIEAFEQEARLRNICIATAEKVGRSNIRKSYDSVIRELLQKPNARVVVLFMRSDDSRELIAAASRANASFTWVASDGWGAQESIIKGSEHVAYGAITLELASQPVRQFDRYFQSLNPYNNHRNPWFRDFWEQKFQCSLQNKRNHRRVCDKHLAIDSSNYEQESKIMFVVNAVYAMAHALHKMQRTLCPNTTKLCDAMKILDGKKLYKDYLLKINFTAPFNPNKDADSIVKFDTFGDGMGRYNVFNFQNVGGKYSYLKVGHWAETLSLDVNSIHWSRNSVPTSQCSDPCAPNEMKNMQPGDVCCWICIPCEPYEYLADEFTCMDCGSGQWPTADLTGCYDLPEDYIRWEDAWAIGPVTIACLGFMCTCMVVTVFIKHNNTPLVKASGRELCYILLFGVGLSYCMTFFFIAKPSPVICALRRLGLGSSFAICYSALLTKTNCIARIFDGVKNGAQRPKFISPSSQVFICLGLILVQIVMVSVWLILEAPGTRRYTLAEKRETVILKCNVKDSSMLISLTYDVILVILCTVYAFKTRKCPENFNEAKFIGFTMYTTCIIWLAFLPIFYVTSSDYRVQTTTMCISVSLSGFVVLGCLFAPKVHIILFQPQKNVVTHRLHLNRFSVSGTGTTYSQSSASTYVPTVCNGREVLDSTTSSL
Chain of mGlu1 (Q13255 19-1194): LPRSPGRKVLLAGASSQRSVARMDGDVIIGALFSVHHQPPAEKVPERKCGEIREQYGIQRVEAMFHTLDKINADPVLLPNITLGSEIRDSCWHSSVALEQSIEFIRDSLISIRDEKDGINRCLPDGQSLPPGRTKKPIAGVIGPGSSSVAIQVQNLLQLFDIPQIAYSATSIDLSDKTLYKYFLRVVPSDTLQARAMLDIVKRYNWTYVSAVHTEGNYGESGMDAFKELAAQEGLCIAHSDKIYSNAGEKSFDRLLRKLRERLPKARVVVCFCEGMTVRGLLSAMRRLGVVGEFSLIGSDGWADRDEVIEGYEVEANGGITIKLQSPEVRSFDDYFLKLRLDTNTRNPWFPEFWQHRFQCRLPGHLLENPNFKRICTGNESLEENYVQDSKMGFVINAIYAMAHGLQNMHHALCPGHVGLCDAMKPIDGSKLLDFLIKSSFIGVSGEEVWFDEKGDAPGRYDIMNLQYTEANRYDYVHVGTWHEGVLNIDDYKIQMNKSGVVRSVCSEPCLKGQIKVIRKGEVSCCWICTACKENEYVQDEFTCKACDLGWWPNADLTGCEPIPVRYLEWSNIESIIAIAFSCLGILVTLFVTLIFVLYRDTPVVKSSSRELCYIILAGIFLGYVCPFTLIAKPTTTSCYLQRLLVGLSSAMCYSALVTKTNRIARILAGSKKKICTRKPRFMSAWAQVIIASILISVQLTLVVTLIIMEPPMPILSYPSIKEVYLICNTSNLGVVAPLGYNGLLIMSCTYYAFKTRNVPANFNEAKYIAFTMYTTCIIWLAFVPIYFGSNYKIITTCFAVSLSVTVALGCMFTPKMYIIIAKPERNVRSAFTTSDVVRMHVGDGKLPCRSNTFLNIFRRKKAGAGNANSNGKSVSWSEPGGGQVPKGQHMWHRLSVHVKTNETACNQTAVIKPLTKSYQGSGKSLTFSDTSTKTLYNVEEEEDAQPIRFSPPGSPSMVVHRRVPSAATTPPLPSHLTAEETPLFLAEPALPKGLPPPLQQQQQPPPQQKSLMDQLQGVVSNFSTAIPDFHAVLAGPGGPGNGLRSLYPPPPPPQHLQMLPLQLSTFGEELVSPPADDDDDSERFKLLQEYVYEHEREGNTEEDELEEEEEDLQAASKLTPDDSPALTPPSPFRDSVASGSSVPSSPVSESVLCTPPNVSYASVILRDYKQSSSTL
Chain of mGlu5 in rat cortical astrocytes (P31424 21-1203): as the sequence (P31424 21-1203) above

Cc1nc2cc(-c3cc(F)cc(C#N)c3)ccc2s1 [Compound 18, 3-fluoro-5-(2-methylbenzo[d]thiazol-5-yl)benzonitrile]
IC50 (rat mGlu5 [1]): 0.061 ± 0.007 µM
% Glu Max (rat mGlu5 [1]; average of n ≥ 3): 0.63 ± 0.12%
block of radioligand binding (rat mGlu5 [2]; [3H]3-methoxy-5-(pyridin-2-ylethynyl)pyridine, at the highest concentration): almost completely block the binding of the radioligand
Ki for binding relative to potency in the functional assay (rat mGlu5 [2]; [3H]methoxyPEPy competition versus calcium mobilization IC50): approximately eight fold less
blockade of the glutamate response [3]: near complete blockade
selectivity, activity against mGlu1 (mGlu1): inactive
selectivity, activity against mGlu2 (mGlu2): inactive
selectivity, activity against mGlu3 (mGlu3): inactive
selectivity, activity against mGlu4 (mGlu4): inactive
selectivity, activity against mGlu7 (mGlu7): inactive
selectivity, activity against mGlu8 (mGlu8): inactive
% Parent Remaining [4]: 18%
% Parent Remaining [5]: 20%
fraction unbound at 4 h, 1000 ng/g [6]: 0.001
fraction unbound at 4 h, 1000 ng/g [7]: 0.005
fraction unbound at 4 h, 1000 ng/g [8]: 0.006
Tmax [9, 12]: 15 min
concentration at 30 min [9, 12]: 3.75 µM
AUC(0-t) ([9]; male, CD-1, mouse, plasma, ip, 10 mg/kg): 0.801 µg·h/mL
AUC0-6h in brain [9, 13]: 1530 ng·h/g
brain exposure until the one hour time point [9, 13]: above 500 ng/g
exposure in brain relative to plasma ([9]; mouse, 10 mg/kg intraperitoneal, AUC0-6h): nearly two fold higher
brain exposure expected at 30 mg/kg ([9]; mouse, assuming a dose linear increase in exposure from the 10 mg/kg study): > 10 µM
inhibition of marble burying (male CD-1 mice; 30 mg/kg ip): Significant inhibition
progressive ratio responding for OSS stimuli (C57Bl/6J mice [10]; 3, 10, 30 mg/kg i.p.): dose dependently reduce
progressive ratio responding for food reinforcer (C57Bl/6J mice [11]): no significant effects

Cc1nc(C#Cc2cccnc2)cs1 [MTEP, 3-[(2-methyl-1,3-thiazol-4-yl)ethynyl]pyridine, reference compound]
inhibition of marble burying (male CD-1 mice; 15 mg/kg ip, positive control): significant effect
progressive ratio responding for OSS stimuli (C57Bl/6J mice [10]; 1.5, 5, 15 mg/kg i.p.): dose-dependently reduced

Cc1ccc2ccc(-c3cc(F)cc(C#N)c3)cc2n1 [Compound 3, reference compound]
% Glu Max (rat mGlu5 [1]; average of n ≥ 3): 1.2 ± 0.3%
IC50 (rat mGlu5 [1]; read-out: mGlu5 IC50, calcium mobilization, EC80 glutamate, HEK293A cells expressing rat mGlu5, average of n ≥ 3): 0.0095 ± 0.0016 µM
